In ChEMBL document CHEMBL4414562, “Discovery of the First in Vivo Active Inhibitors of the Soluble Epoxide Hydrolase Phosphatase Domain” (J Med Chem, 2019):
Active and inactive are the calls of the source. The rule behind the calls is not given here.

How the values were obtained:
[1] = Inhibition of hexa-His-tagged human soluble epoxide hydrolase N-terminal phosphatase domain expressed in Escherichia coli BL21(DE3) pre-incubated for 30 mins before FDP substrate addition by fluorescence based assay
[2] = organism: Homo sapiens; assay: Induction of stabilization of hexa-His-tagged human soluble epoxide hydrolase N-terminal phosphatase domain expressed in Escherichia coli BL21(DE3) at 50 uM by differential scanning fluorimetry
[3] = biological target: T1, Bifunctional epoxide hydrolase 2 (Homo sapiens) (UniProt P34913); assay: Induction of stabilization of hexa-His-tagged human soluble epoxide hydrolase C-terminal hydrolase domain expressed in Escherichia coli BL21(DE3) at 50 uM by differential scanning fluorimetry
T1 sequence (whole entry): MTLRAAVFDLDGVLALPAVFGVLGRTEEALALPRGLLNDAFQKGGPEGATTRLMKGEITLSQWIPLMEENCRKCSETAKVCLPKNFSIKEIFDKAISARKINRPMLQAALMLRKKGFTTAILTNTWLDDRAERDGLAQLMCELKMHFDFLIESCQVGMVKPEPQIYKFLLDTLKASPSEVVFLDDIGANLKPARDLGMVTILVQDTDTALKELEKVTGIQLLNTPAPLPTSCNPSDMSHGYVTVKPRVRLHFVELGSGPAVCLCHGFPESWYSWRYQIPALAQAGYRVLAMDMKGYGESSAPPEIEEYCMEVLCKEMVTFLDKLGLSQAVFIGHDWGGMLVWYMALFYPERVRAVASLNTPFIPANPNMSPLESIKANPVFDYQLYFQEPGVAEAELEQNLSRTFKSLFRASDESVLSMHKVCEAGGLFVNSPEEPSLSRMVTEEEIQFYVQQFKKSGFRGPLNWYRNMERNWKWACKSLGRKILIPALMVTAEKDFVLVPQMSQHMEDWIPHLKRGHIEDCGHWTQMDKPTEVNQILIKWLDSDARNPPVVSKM

[4] = biological target: T2, Bifunctional epoxide hydrolase 2 (Homo sapiens, UniProt P34913); assay: Inhibition of hydrolase activity of full length human soluble epoxide hydrolase pre-incubated for 30 mins before PHOME substrate addition by fluorescence based assay
T2 sequence (P34913 whole entry): T1 sequence (whole entry)
In short: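 Hydrolase assay with 0.1 μM full-length enzyme in Bis-Tris pH 7 containing 0.1 mg/mL BSA and 0.01% Triton X-100. Reaction started with PHOME (50 μM final). Triplicates.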

[5] = organism: Homo sapiens
[6] = biological target: T2, Bifunctional epoxide hydrolase 2; assay: Inhibition of phosphatase activity of full length human soluble epoxide hydrolase pre-incubated for 30 mins before FDP substrate addition by fluorescence based assay
[7] = biological target: T2, Bifunctional epoxide hydrolase 2; assay: Inhibition of hexa-His-tagged human soluble epoxide hydrolase C-terminal hydrolase domain expressed in Escherichia coli BL21(DE3) pre-incubated for 30 mins before PHOME substrate addition by fluorescence based assay

Structure (SMILES) | IC50 [1] [µM] | further results
COc1cccc(-c2oc(CCCC(=O)O)nc2-c2ccc(Cl)c(Cl)c2)c1 | 0.31 | –
O=C(O)/C=C/c1nc(-c2ccc(Cl)c(Cl)c2)c(-c2ccccc2)o1 | 0.51 | –
O=C(Nc1ccc(I)cc1)NC1CCCCC1 | – | Activity [2]: inactive; Activity [3]: Active
O=C(O)CCc1nc(-c2cccc(F)c2)c(-c2ccccc2)o1 | 7 | –
CC(=O)N[C@@H](CSC/C=C(\C)CC/C=C(\C)CCC=C(C)C)C(=O)O | 0.55 | IC50 [4]: > 300 µM; ΔTm [5]: 3.4 °C; IC50 [6]: 2.04 µM; IC50 [7]: > 300 µM
O=C(O)CCc1nc(-c2ccc(Cl)c(C(F)(F)F)c2)c(-c2ccccc2)o1 | 2 | –
O=C(O)CCc1nc(-c2ccccc2F)c(-c2ccccc2)o1 | 40 | –
O=C(O)CCCc1nc(-c2ccc(Cl)c(Cl)c2)co1 | > 50 | –
O=C(O)CCCc1nc(-c2ccc(Cl)c(Cl)c2)c(-c2ccccc2F)o1 | 0.31 | –
O=C(O)CCc1nc(-c2ccccc2Cl)c(-c2ccccc2)o1 | 33 | –
O=C(O)CCCc1nc(-c2ccc(Cl)c(Cl)c2)c(-c2cccc(F)c2)o1 | 0.12 | –
N#Cc1ccc(-c2nc(CCC(=O)O)oc2-c2ccccc2)cc1 | 44 | –
O=C(O)CCc1nc(-c2ccc(F)cc2)c(-c2ccccc2)o1 | 9 | –
N#Cc1cccc(-c2nc(CCC(=O)O)oc2-c2ccccc2)c1 | 10 | –
O=C(O)CCCc1nc(-c2ccc(Cl)c(Cl)c2)c(-c2ccncc2)o1 | 20 | –
O=C(O)c1ccccc1-c1nc(-c2ccc(Cl)c(Cl)c2)c(-c2ccccc2)o1 | 15 | –
N#Cc1cccc(-c2oc(CCCC(=O)O)nc2-c2ccc(Cl)c(Cl)c2)c1 | 0.12 | –

Structure (SMILES) | IC50 [1] [µM] | further results
C#Cc1cccc(-c2oc(CCCC(=O)O)nc2-c2ccc(Cl)c(Cl)c2)c1 | 0.14 | –
O=C(O)c1ccc(-c2nc(-c3ccc(Cl)c(Cl)c3)c(-c3ccccc3)o2)cc1 | 12 | –
COc1ccc(-c2nc(CCC(=O)O)oc2-c2ccccc2)cc1 | 18 | –
O=c1c2ccccc2[se]n1-c1ccccc1 [EBSELEN] | 0.29 | IC50 [4]: 0.3 µM; IC50 [6]: 0.42 µM; IC50 [7]: 0.11 µM
Cc1cccc(-c2oc(CCCC(=O)O)nc2-c2ccc(Cl)c(Cl)c2)c1 | 0.31 | –
O=C(O)CCCc1nc(-c2ccc(Cl)c(Cl)c2)c(-c2cccnc2)o1 | 4 | –
O=C(O)CCc1nc(-c2ccc(Cl)cc2)c(-c2ccccc2)o1 | 3 | –
O=C(O)CCCc1nc(-c2ccc(Cl)c(Cl)c2)c(-c2cc(F)ccc2F)o1 | 0.28 | –
O=C(O)CCc1nc(-c2ccc(Cl)cc2Cl)c(-c2ccccc2)o1 | 17 | –
O=C(O)CCc1nc(-c2ccc(Cl)c(Cl)c2)c(-c2ccccc2)o1 | 0.12 | –
O=C(O)CCc1nc(-c2cc(Cl)cc(Cl)c2)c(-c2ccccc2)o1 | 9 | –
O=C(O)c1cccc(-c2nc(-c3ccc(Cl)c(Cl)c3)c(-c3ccccc3)o2)c1 | 0.15 | –
O=C(O)CCCc1nc(-c2ccc(Cl)c(Cl)c2)c(Br)o1 | 3 | –
O=C(O)CCc1nc(-c2ccc(C(F)(F)F)cc2)c(-c2ccccc2)o1 | 33 | –
O=C(O)CCCc1nc(-c2ccc(Cl)c(Cl)c2)c(-c2cccc(C(F)(F)F)c2)o1 | 0.41 | –
O=C(O)CCCc1nc(-c2ccc(Cl)c(Cl)c2)c(-c2cccc(Cl)c2)o1 | 0.23 | –
